ChEMBL document CHEMBL3526002, “Tissue distribution and identification of radioactivity components at elimination phase after oral administration of [¹⁴C]CS-1036, an α-amylase inhibitor, to rats” (Drug Metab Dispos, 2013)

Tests used:
Set-up in all cases: dose 5 mg/kg, dosed compound name [14C]CS-1036, route oral
Conditions in all cases: in vivo
Spleen = assay: Drug uptake in albino F344/DuCrlCrlj rat spleen at 5 mg/kg, po after 8 hrs by liquid scintillation counting; format: ADME, organism-based
Harderian gland [1] = assay: Drug uptake in albino F344/DuCrlCrlj rat harderian gland at 5 mg/kg, po after 336 hrs by liquid scintillation counting; format: ADME, organism-based
Liver [2] = assay: Drug uptake in albino F344/DuCrlCrlj rat liver at 5 mg/kg, po after 1 hr by liquid scintillation counting; format: ADME, organism-based
Stomach = assay: Drug uptake in albino F344/DuCrlCrlj rat stomach assessed as ng equivalent of CS-1036 at 5 mg/kg, po after 1 hr by liquid scintillation counting; format: ADME, organism-based
Aorta [3] = assay: Drug uptake in albino F344/DuCrlCrlj rat aorta assessed as ng equivalent of CS-1036 at 5 mg/kg, po after 8 hrs by liquid scintillation counting; format: ADME, organism-based
Harderian gland [4] = assay: Drug uptake in albino F344/DuCrlCrlj rat harderian gland at 5 mg/kg, po after 168 hrs by liquid scintillation counting; format: ADME, organism-based
Liver [5] = assay: Drug uptake in albino F344/DuCrlCrlj rat liver assessed as ng equivalent of CS-1036 at 5 mg/kg, po after 8 hrs by liquid scintillation counting; format: ADME, organism-based
Blood = assay: Drug uptake in albino F344/DuCrlCrlj rat blood at 5 mg/kg, po after 168 hrs by liquid scintillation counting; format: ADME, organism-based
Procedure, shortened: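 Male F344/DuCrlCrlj rats (159–167 g; n = 3 per time point) received a single oral dose of [14C]CS-1036 at 5 mg/kg. Blood was taken from the abdominal aorta at 1, 4, 8, 24, 72, 168 and 336 h. Radioactivity was counted by LSC with external-standard efficiency correction. Results were converted to ng equivalent of CS-1036/ml using specific activity and sample volume, and reported as mean + S.D.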

Cerebellum [6] = assay: Drug uptake in albino F344/DuCrlCrlj rat cerebellum assessed as ng equivalent of CS-1036 at 5 mg/kg, po after 1 hr by liquid scintillation counting; format: ADME, organism-based
[7] = Drug uptake in albino F344/DuCrlCrlj rat bone marrow assessed as ng equivalent of CS-1036 at 5 mg/kg, po after 336 hrs by liquid scintillation counting; format: ADME, organism-based
Large intestine = assay: Drug uptake in albino F344/DuCrlCrlj rat large intestine assessed as ng equivalent of CS-1036 at 5 mg/kg, po after 24 hrs by liquid scintillation counting; format: ADME, organism-based
[8] = Drug uptake in albino F344/DuCrlCrlj rat fat assessed as ng equivalent of CS-1036 at 5 mg/kg, po after 1 hr by liquid scintillation counting; format: ADME, organism-based, Adipose tissue
Procedure, shortened: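 Male F344/DuCrlCrlj rats (bought at 7 weeks, acclimatized 5–6 days; 159–167 g; n = 3 per time point) received a single oral dose of [14C]CS-1036 at 5 mg/kg. White adipose tissue was collected after abdominal aortic bleeding at 1, 4, 8, 24, 72, 168 or 336 h. Samples were counted by LSC with external-standard efficiency correction. Results were converted to ng equivalents per g from specific activity and sample weight.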

Cerebrum [9] = assay: Drug uptake in albino F344/DuCrlCrlj rat cerebrum assessed as ng equivalent of CS-1036 at 5 mg/kg, po after 336 hrs by liquid scintillation counting; format: ADME, organism-based
Procedure, shortened: (§1)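 Single oral [14C]CS-1036 at 5 mg/kg was given to male rats (159–167 g; n = 3). Cerebrum was collected after aortic bleeding at 1, 4, 8, 24, 72, 168 or 336 h, weighed, and homogenized in 2 volumes of saline. A 0.5 ml aliquot was solubilized in Soluene-350 and counted by LSC with external-standard correction. Results are in ng equivalent/g tissue from specific activity and sample weight.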

[10] = Drug uptake in albino F344/DuCrlCrlj rat thyroid gland at 5 mg/kg, po after 168 hrs by liquid scintillation counting; format: ADME, organism-based
[11] = Drug uptake in albino F344/DuCrlCrlj rat bone marrow at 5 mg/kg, po after 168 hrs by liquid scintillation counting; format: ADME, organism-based
[12] = Drug uptake in albino F344/DuCrlCrlj rat bone marrow at 5 mg/kg, po after 24 hrs by liquid scintillation counting; format: ADME, organism-based
Heart [13] = assay: Drug uptake in albino F344/DuCrlCrlj rat heart at 5 mg/kg, po after 168 hrs by liquid scintillation counting; format: ADME, organism-based
Aorta [14] = assay: Drug uptake in albino F344/DuCrlCrlj rat aorta at 5 mg/kg, po after 168 hrs by liquid scintillation counting; format: ADME, organism-based
Cerebellum [15] = assay: Drug uptake in albino F344/DuCrlCrlj rat cerebellum assessed as ng equivalent of CS-1036 at 5 mg/kg, po after 24 hrs by liquid scintillation counting; format: ADME, organism-based
Kidney = assay: Drug uptake in albino F344/DuCrlCrlj rat kidney assessed as ng equivalent of CS-1036 at 5 mg/kg, po after 1 hr by liquid scintillation counting; format: ADME, organism-based
Harderian gland [16] = assay: Drug uptake in albino F344/DuCrlCrlj rat harderian gland at 5 mg/kg, po after 4 hrs by liquid scintillation counting; format: ADME, organism-based
Lung = assay: Drug uptake in albino F344/DuCrlCrlj rat lung assessed as ng equivalent of CS-1036 at 5 mg/kg, po after 4 hrs by liquid scintillation counting; format: ADME, organism-based
Cerebrum [17] = assay: Drug uptake in albino F344/DuCrlCrlj rat cerebrum assessed as ng equivalent of CS-1036 at 5 mg/kg, po after 4 hrs by liquid scintillation counting; format: ADME, organism-based; procedure, shortened: as §1
Aorta [18] = assay: Drug uptake in albino F344/DuCrlCrlj rat aorta assessed as ng equivalent of CS-1036 at 5 mg/kg, po after 72 hrs by liquid scintillation counting; format: ADME, organism-based
Small intestine = assay: Drug uptake in albino F344/DuCrlCrlj rat small intestine at 5 mg/kg, po after 1 hr by liquid scintillation counting; format: ADME, organism-based
Heart [19] = assay: Drug uptake in albino F344/DuCrlCrlj rat heart at 5 mg/kg, po after 4 hrs by liquid scintillation counting; format: ADME, organism-based
[20] = Drug uptake in albino F344/DuCrlCrlj rat mandibular gland assessed as ng equivalent of CS-1036 at 5 mg/kg, po after 72 hrs by liquid scintillation counting; format: ADME, organism-based
[21] = Drug uptake in albino F344/DuCrlCrlj rat eyeball at 5 mg/kg, po after 72 hrs by liquid scintillation counting; format: ADME, organism-based
Adrenal gland = assay: Drug uptake in albino F344/DuCrlCrlj rat adrenal gland at 5 mg/kg, po after 8 hrs by liquid scintillation counting; format: ADME, organism-based
[22] = Drug uptake in albino F344/DuCrlCrlj rat epididymis assessed as ng equivalent of CS-1036 at 5 mg/kg, po after 72 hrs by liquid scintillation counting; format: ADME, organism-based
Heart [23] = assay: Drug uptake in albino F344/DuCrlCrlj rat heart assessed as ng equivalent of CS-1036 at 5 mg/kg, po after 72 hrs by liquid scintillation counting; format: ADME, organism-based
Pancreas [24] = assay: Drug uptake in albino F344/DuCrlCrlj rat pancreas at 5 mg/kg, po after 72 hrs by liquid scintillation counting; format: ADME, organism-based
Pancreas [25] = assay: Drug uptake in albino F344/DuCrlCrlj rat pancreas assessed as ng equivalent of CS-1036 at 5 mg/kg, po after 168 hrs by liquid scintillation counting; format: ADME, organism-based

C[C@H]1O[C@@H](O[C@H]2[C@H](O)[C@@H](O)[C@@H](O[14C@H]3[14C@H](O)[14CH2]N[14C@@H]3[14CH2]O)O[C@@H]2CO)[C@H](O)[C@@H](O)[C@@H]1O
Radiolabel recovery (Spleen): 84.8 ngequiv/g
Radiolabel recovery (Harderian gland [1]): 5.08 ngequiv/g
Radiolabel recovery (Liver [2]): 346 ngequiv/g
Radiolabel recovery (Stomach): 640 ngequiv/g
Radiolabel recovery (Aorta [3]): 42.1 ngequiv/g
Radiolabel recovery (Harderian gland [4]): 17.1 ngequiv/g
Radiolabel recovery (Liver [5]): 116 ngequiv/g
Radiolabel recovery (Blood): 8.55 ngequiv/ml
Radiolabel recovery (Cerebellum [6]): 0.79 ngequiv/g
Radiolabel recovery [7]: 11.4 ngequiv/g
Radiolabel recovery (Large intestine): 138 ngequiv/g
Radiolabel recovery [8]: 1.53 ngequiv/g
Radiolabel recovery (Cerebrum [9]): 2.36 ngequiv/g
Radiolabel recovery [10]: 33.7 ngequiv/g
Radiolabel recovery [11]: 47 ngequiv/g
Radiolabel recovery [12]: 116 ngequiv/g
Radiolabel recovery (Heart [13]): 13.8 ngequiv/g
Radiolabel recovery (Aorta [14]): 18.1 ngequiv/g
Radiolabel recovery (Cerebellum [15]): 2.3 ngequiv/g
Radiolabel recovery (Kidney): 102 ngequiv/g
Radiolabel recovery (Harderian gland [16]): 39.1 ngequiv/g
Radiolabel recovery (Lung): 10.3 ngequiv/g
Radiolabel recovery (Cerebrum [17]): 1.4 ngequiv/g
Radiolabel recovery (Aorta [18]): 16.1 ngequiv/g
Radiolabel recovery (Small intestine): 52100 ngequiv/g
Radiolabel recovery (Heart [19]): 36 ngequiv/g
Radiolabel recovery [20]: 9.5 ngequiv/g
Radiolabel recovery [21]: 7.83 ngequiv/g
Radiolabel recovery (Adrenal gland): 66.1 ngequiv/g
Radiolabel recovery [22]: 8.3 ngequiv/g
Radiolabel recovery (Heart [23]): 9.2 ngequiv/g
Radiolabel recovery (Pancreas [24]): 186 ngequiv/g
Radiolabel recovery (Pancreas [25]): 5.8 ngequiv/g
